From ChEMBL document CHEMBL2093137, “WHO-TDR NTD Screening”
Converted amounts (≈) assume the structure as drawn.

Experiments:
Brugia malayi [1] = experiment: (§1) WHO-TDR: Lymphatic Filariasis; format: functional, organism-based;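 for % Inhibition: tested at 10 µM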
How it was run: (§2)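 In a whole-organism assay, Brugia malayi microfilariae were screened against a diverse Life Chemicals library that had been filtered for drug-likeness and reactive groups. That library comprised 10,000 compounds. Activity is expressed as percent inhibition and as IC50.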

Schistosoma mansoni = experiment: WHO-TDR: Schistosomiasis; format: functional; parameters: concentration or dose not given beside the values
How it was run: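 In this whole-organism assay, larval and/or adult worms of Schistosoma mansoni (Puerto Rican strain) were exposed to compounds from a diverse Life Chemicals library of 10,000 members. A reference drug served as positive control. Activity is stated as percent inhibition and IC50.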

Brugia malayi [2] = experiment: as §1; format: functional; parameters: concentration or dose not given beside the values; how it was run: as §2
[3] = system: Trypanosoma brucei brucei; experiment: WHO-TDR: Human African Trypanosomiasis (HAT); format: functional, organism-based; details: Squib-427
How it was run: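 In this whole-organism screen, the target was the bloodstream form of Trypanosoma brucei, strain Squib 427. A diverse set of 10,000 compounds from Life Chemicals, previously filtered for drug-likeness and reactive groups, was assayed by standard published procedures using reference drugs as positive controls. Each value is an IC50 for antiparasitic potency.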

Plasmodium falciparum K1 = experiment: WHO-TDR: Malaria; format: functional, organism-based, Homo sapiens; details: Erythrocyte
How it was run: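 Previously published standard procedures, including a reference drug as positive control, were used to screen whole Plasmodium falciparum K1 parasites inside human red blood cells. IC50 is the measure of antiplasmodial potency. The compounds were a 10,000-member diverse Life Chemicals library.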

Leishmania infantum = experiment: WHO-TDR: Leishmaniasis; format: functional, organism-based, Mus musculus; details: Macrophage
How it was run: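 Intracellular amastigotes of Leishmania infantum MHOM/MA(BE)/67, hosted in murine peritoneal macrophages, were exposed to compounds from a 10,000-member diverse library supplied by Life Chemicals. The library had been filtered for drug-likeness and reactive groups. The reported IC50 expresses antiparasitic potency.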

Trypanosoma cruzi = experiment: WHO-TDR: Chagas disease; format: functional, organism-based, Homo sapiens; details: MRC5
How it was run: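 Each IC50 reflects antiparasitic potency against intracellular amastigotes of Trypanosoma cruzi Tulahuen CL2 beta-galactosidase strain. These were cultured in MRC-5SV2 human lung fibroblasts and exposed to a 10,000-compound diverse Life Chemicals library screened according to published standard procedures with a reference drug as positive control.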

Onchocerca lienalis = experiment: (§3) WHO-TDR: Onchocerciasis; format: functional; parameters: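 at 12.5 µM on microfilariae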
How it was run: (§4)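 Microfilariae of Onchocerca ochengi or Onchocerca lienalis, animal pathogens standing in for the human parasite, were exposed to compounds in a whole-organism screen. The compounds came from a 10,000-compound diverse Life Chemicals library filtered for drug-likeness and reactive groups. Results are expressed as percent inhibition and IC50.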

Brugia malayi [4] = experiment: as §1; format: functional; parameters: concentration or dose not given beside the values; how it was run: as §2; remark: listed apart in the source
[5] = WHO-TDR: Cytotoxicity; format: toxicity, cell-based; details: human, MRC5 cells
Onchocerca ochengi = experiment: as §3; format: functional; parameters: concentration or dose not given beside the values; how it was run: as §4;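 note: at 12.5 µM on microfilariae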

Row | Compound | IC50 (Brugia malayi [1]) | % Inhibition (Schistosoma mansoni) | % Inhibition (Brugia malayi [2]) | IC50 [3] | IC50 (Plasmodium falciparum K1) | IC50 (Leishmania infantum) | IC50 (Trypanosoma cruzi) | % Inhibition (Onchocerca lienalis) | % Inhibition (Brugia malayi [4]) | IC50 [5] | % Inhibition (Onchocerca ochengi)
1 | O=C(CCCSc1ccc(F)cc1)N1CCN(c2nc3ccc(Cl)cc3s2)CC1 | 3.54 µM | 0% | 40% | > 13.5 µg/mL | > 13.5 µg/mL | 4.37 µg/mL (≈ 9.71 µM) | > 13.5 µg/mL | 12.34% | 100% | > 13.5 µg/mL | 
2 | O=C(CSc1nnc(NC(=O)C2CCCCC2)s1)Nc1ccccc1C(F)(F)F | 3.58 µM | 0% | 0% | > 13.3 µg/mL | > 13.3 µg/mL | > 13.3 µg/mL | > 13.3 µg/mL | 0% | 100% | > 13.3 µg/mL | 
3 | O=C(O)CCC(=O)Nc1ccc(Br)cc1 | 6.6 µM | 0% | 0% | > 8.16 µg/mL | > 8.16 µg/mL | > 8.16 µg/mL | > 8.16 µg/mL | 0% | 100% | > 8.16 µg/mL | 
4 | O=C(Nc1nc(-c2ccccn2)cs1)c1ccc2ncsc2c1 | 2.02 µM | 0% | 40% | 2.36 µg/mL (≈ 6.99 µM) | 1.52 µg/mL (≈ 4.49 µM) | 3.21 µg/mL (≈ 9.49 µM) | 0.345 µg/mL (≈ 1.02 µM) | 66.7% | 100% | 3.63 µg/mL (≈ 10.7 µM) | 
5 | CCOC(=O)c1c(NC(=O)CSc2nc3c([nH]c4ccccc43)c(=O)n2-c2ccccc2)sc2c1CCC2 | 4.37 µM | 0% | 25% | > 17.4 µg/mL | > 16.3 µg/mL | 5.29 µg/mL (≈ 9.71 µM) | > 16.3 µg/mL | 0% | 100% | > 16.3 µg/mL | 
6 | O=C(Nc1nc2c(s1)CSc1ccccc1-2)C1CCCN1S(=O)(=O)c1cccs1 (stereo not given) | 5.19 µM | 100% | 0% | 0.45 µg/mL (≈ 0.971 µM) | 3.71 µg/mL (≈ 8 µM) | 4.5 µg/mL (≈ 9.71 µM) | 0.5 µg/mL (≈ 1.08 µM) | 93% | 100% | 1.88 µg/mL (≈ 4.06 µM) | 
7 | COc1ccc(-c2nnc(NC(=O)c3ccc(S(=O)(=O)N4CC(C)OC(C)C4)cc3)o2)c(OC)c1 (stereo not given) | 3.22 µM | 0% | 25% | > 15.1 µg/mL | 10.6 µg/mL (≈ 21.1 µM) | 4.88 µg/mL (≈ 9.71 µM) | 4.91 µg/mL (≈ 9.78 µM) | 66.7% | 100% | > 15.1 µg/mL | 
8 | COC(=O)c1ccc(CSc2ccc(NC(=O)C(C)C)nn2)o1 | 6.15 µM | 0% | 0% | > 10.1 µg/mL | > 10.1 µg/mL | > 10.1 µg/mL | > 10.1 µg/mL |  | 100% | > 10.1 µg/mL | 0%
9 | COC(=O)c1ccc(COc2cccc3c2CCN(Cc2ccc(Cl)cc2)C3=O)o1 | 4.61 µM | 0% | 12.5% | 0.772 µg/mL (≈ 1.81 µM) | 4.84 µg/mL (≈ 11.4 µM) | > 12.8 µg/mL | 3.19 µg/mL (≈ 7.49 µM) | 20% | 100% | > 12.8 µg/mL | 
10 | Cc1[nH]c2ccccc2c1SCCNC(=O)c1c(-c2ccccc2Cl)noc1C | 4.49 µM | 0% | 25% | > 13.6 µg/mL | > 12.8 µg/mL | > 12.8 µg/mL | > 12.8 µg/mL | 20% | 100% | > 12.8 µg/mL | 
11 | O=C(CSc1nnc(NC(=O)C23CC4CC(CC(C4)C2)C3)s1)Nc1nccs1 | 6.3 µM | 0% | 33.33% | > 13.1 µg/mL | > 13.1 µg/mL | 4.23 µg/mL (≈ 9.71 µM) | > 13.1 µg/mL | 33.34% | 100% | > 13.1 µg/mL | 
12 | CCN1CCc2c(sc(NC(=O)c3ccc(S(=O)(=O)N4CC5(C)CC4CC(C)(C)C5)cc3)c2C(N)=O)C1 (stereo not given) | 3.54 µM | 0% | 0% | 3.82 µg/mL (≈ 7.01 µM) | 5.59 µg/mL (≈ 10.3 µM) | 5.29 µg/mL (≈ 9.71 µM) | 3.2 µg/mL (≈ 5.88 µM) | 6.7% | 100% | 3.41 µg/mL (≈ 6.26 µM) | 
13 | CCCCc1ccc(NC(=O)CSc2nccn2-c2ccccc2)cc1 | 4.31 µM | 0% | 25% | > 11.7 µg/mL | > 11 µg/mL | > 11 µg/mL | 3.22 µg/mL (≈ 8.81 µM) | 0% | 100% | > 11 µg/mL | 
14 | COc1cccc(C(=O)Nc2nnc(SCc3ccc(Br)cc3)s2)c1 | 1.77 µM | 0% | 33.33% | > 13.1 µg/mL | > 13.1 µg/mL | > 13.1 µg/mL | > 13.1 µg/mL | 0% | 100% | > 13.1 µg/mL | 
15 | Cc1nn(-c2ccccc2)c2[nH]cc(C(=O)Nc3ccc(F)c(Cl)c3)c(=O)c12 | 5.95 µM | 62.5% | 33.33% | 4.14 µg/mL (≈ 10.4 µM) | > 11.9 µg/mL | 2.34 µg/mL (≈ 5.9 µM) | 1.96 µg/mL (≈ 4.93 µM) | -1% | 100% | 1 µg/mL (≈ 2.53 µM) | 
16 | Cc1nc2ccc3nc(Nc4nc5c(F)cccc5s4)sc3c2s1 | 5.21 µM | 0% | 50% | > 11.2 µg/mL | > 11.2 µg/mL | > 11.2 µg/mL | > 11.2 µg/mL |  | 100% | > 11.2 µg/mL | 
17 | CCCCc1ccc(NC(=O)CSc2cn(CC)c3ccccc23)cc1 | 3.54 µM | 0% | 0% | 3.56 µg/mL (≈ 9.71 µM) | > 11 µg/mL | > 11 µg/mL | 2.93 µg/mL (≈ 7.99 µM) |  | 100% | > 11 µg/mL | 
18 | CCn1ccc(C(=O)Nc2nc(-c3cc(Cl)ccc3Cl)cs2)n1 | 5.18 µM | 50% | 0% | 3.52 µg/mL (≈ 9.6 µM) | > 11 µg/mL | > 11 µg/mL | > 11 µg/mL |  | 100% | > 11 µg/mL | 50%
19 | O=C(Cc1cc(-c2ccc(Cl)cc2)on1)Nc1cccnc1 | 1.77 µM | 0% | 0% | > 9.41 µg/mL | > 9.41 µg/mL | > 9.41 µg/mL | 2.25 µg/mL (≈ 7.18 µM) |  | 100% | 1.19 µg/mL (≈ 3.8 µM) | 75%
20 | O=C(Nc1nc2c(Cl)ccc(Cl)c2s1)C1=COCCO1 | 3.97 µM | 0% | 25% | > 10.6 µg/mL | > 9.93 µg/mL | > 9.93 µg/mL | > 9.93 µg/mL |  | 100% | > 9.93 µg/mL | 
21 | COc1ccc(NC(=O)c2oc3ccccc3c2NC(=O)c2cccc(Cl)c2)c(OC)c1 | 4.49 µM | 25% | 0% | > 13.5 µg/mL | > 13.5 µg/mL | > 13.5 µg/mL | > 13.5 µg/mL |  | 100% | > 13.5 µg/mL | 
22 | O=C(Nc1nnc(-c2ccc3c(c2)CCCC3)o1)c1cc(Cl)sc1Cl | 4.49 µM | 0% | 50% | 3.79 µg/mL (≈ 9.63 µM) | > 11.8 µg/mL | 6.13 µg/mL (≈ 15.5 µM) | 3.88 µg/mL (≈ 9.83 µM) |  | 100% | > 11.8 µg/mL | 
